Results on one compound are retold here after ChEMBL document CHEMBL4371052, “Diarylcarbonates are a new class of deubiquitinating enzyme inhibitor” (Bioorg Med Chem Lett, 2019).

In data set [1] the target is Ubiquitin carboxyl-terminal hydrolase 28 (Homo sapiens) (UniProt Q96RU2). The experiment in a line: Inhibition of USP28 in HEK293T cell lysates at 25 uM using HA-tagged vinyl-sulfone as substrate measured after 2 to 30 mins by Western blot analysis. The settings on record: Lysate. In kind it is subcellular. A digest of the protocol:
(§1)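 HEK 293T lysate (1.5 mg/ml) given compound (25 μM) or DMSO at the same time as HA-Ub-VS (1.5 μM). Aliquots withdrawn over time were run on SDS-PAGE and immunoblotted for HA.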
(In general: In western blotting, separated proteins are transferred to a membrane and probed.)

Data set [2] concerns the target Ubiquitin carboxyl-terminal hydrolase isozyme L1 (Homo sapiens) (UniProt P09936). In words: Inhibition of UCHL1 in HEK293T cell lysates assessed as enzyme recovery at 250 uM using HA-tagged vinyl-sulfone as substrate […] followed by 10-fold dilution and subsequent substrate addition measured within 15 mins by Western blot analysis. In kind it is subcellular. The settings on record: Lysate.

The target in data set [3] is Ubiquitin carboxyl-terminal hydrolase 9X (Homo sapiens) (UniProt Q93008). In words: Inhibition of USP9x in human K562 cells assessed as decrease in Bcr-Abl expression at 50 uM measured after 4 hrs in presence of proteasome inhibitor bortezomib by Western blot analysis. The format is cell-based. In short, it runs like this:
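K562 cells treated with 50 μM compound with or without bortezomib (6 μM) for 4 h. Lysates were sonicated in SDS, and Bcr-Abl was measured by anti-Abl immunoblot with quantitation.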

Data set [4] has as its target T1, Ubiquitin carboxyl-terminal hydrolase 19 (Homo sapiens) (UniProt O94966).
T1 sequence (whole entry): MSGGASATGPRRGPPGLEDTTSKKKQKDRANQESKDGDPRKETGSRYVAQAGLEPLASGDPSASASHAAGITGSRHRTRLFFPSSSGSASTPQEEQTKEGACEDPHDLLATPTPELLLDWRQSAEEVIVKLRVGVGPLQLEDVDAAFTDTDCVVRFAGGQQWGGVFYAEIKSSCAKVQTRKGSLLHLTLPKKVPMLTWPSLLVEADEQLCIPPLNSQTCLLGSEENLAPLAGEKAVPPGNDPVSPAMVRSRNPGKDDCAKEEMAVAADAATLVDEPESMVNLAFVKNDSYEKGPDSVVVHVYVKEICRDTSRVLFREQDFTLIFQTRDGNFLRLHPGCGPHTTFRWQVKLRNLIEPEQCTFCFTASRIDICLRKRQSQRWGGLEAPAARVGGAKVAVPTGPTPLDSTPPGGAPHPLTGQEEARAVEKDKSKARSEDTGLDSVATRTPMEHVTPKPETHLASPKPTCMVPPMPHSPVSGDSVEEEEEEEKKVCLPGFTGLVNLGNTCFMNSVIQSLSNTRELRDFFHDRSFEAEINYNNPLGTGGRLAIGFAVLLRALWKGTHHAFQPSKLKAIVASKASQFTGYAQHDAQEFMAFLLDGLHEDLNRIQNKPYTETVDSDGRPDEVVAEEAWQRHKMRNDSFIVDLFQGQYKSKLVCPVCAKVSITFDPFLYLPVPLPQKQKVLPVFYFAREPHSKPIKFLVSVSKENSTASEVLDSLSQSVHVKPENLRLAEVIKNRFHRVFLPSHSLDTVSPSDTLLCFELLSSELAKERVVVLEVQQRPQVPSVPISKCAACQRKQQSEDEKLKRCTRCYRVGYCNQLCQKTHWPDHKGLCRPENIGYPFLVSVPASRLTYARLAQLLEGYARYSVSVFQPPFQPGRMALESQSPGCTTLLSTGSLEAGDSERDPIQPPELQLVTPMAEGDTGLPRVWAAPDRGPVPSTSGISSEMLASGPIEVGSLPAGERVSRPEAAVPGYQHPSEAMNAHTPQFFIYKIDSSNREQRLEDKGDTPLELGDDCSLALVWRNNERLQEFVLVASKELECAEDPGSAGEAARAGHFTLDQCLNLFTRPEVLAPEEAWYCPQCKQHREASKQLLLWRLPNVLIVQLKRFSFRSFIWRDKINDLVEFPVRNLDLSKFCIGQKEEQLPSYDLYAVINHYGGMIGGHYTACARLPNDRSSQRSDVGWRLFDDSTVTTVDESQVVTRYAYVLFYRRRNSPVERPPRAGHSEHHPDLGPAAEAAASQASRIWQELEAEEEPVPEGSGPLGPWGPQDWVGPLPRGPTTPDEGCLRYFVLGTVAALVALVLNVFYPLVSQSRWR
In words: Inhibition of USP19 in HEK293T cell lysates at 25 uM using HA-tagged vinyl-sulfone as substrate measured after 2 to 30 mins by Western blot analysis. The format is subcellular. The settings on record: Lysate. A digest of the protocol:
as §1

Data set [5] in a line: Inhibition of deubiquitinase in HEK293T cells assessed as stabilization of K48-linked HMW-Ub protein by Western blot analysis. The format is cell-based, Homo sapiens.
Data set [6] addresses Ubiquitin carboxyl-terminal hydrolase 7 (Homo sapiens) (UniProt Q93009). In words: Inhibition of USP7 in HEK293T cell lysates assessed as enzyme recovery at 250 uM using HA-tagged vinyl-sulfone as substrate […] followed by 10-fold dilution and subsequent substrate addition measured up to 2 hrs by Western blot analysis. In kind it is subcellular. To be noted: Lysate.
The target is the same in data set [7]. The experiment in a line: Inhibition of recombinant His6-tagged USP7 catalytic domain (unknown origin) assessed as association constant using Ub-AMC as substrate by fluorescence assay.
Another data set concerns MCF7. The experiment in a line: Cytotoxicity against human MCF7 cells assessed as decrease in cell viability treated every 24 hrs measured after 72 hrs by alamar blue assay. In kind it is functional, cell-based. In short, it runs like this: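 MCF7 or B16/F10 cells dosed with compound every 24 h. Viable cells were quantified with Alamar Blue after 72 h.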
For orientation: The colour change of resazurin is a common sign of viable cells or microbes.

The target of data set [8] is Chymotrypsin (Homo sapiens, UniProt Q99895+P17538+P40313+Q6GPI1). The experiment in a line: (§2) Substrate activity at chymotrypsin (unknown origin) by Michaelis-Menten plot analysis. The format is ADME, protein assay. In short, it runs like this: (§3)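 Diarylcarbonate hydrolysis by chymotrypsin or trypsin measured across substrate concentrations; velocity versus substrate concentration fit for Km and kcat.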

For data set [9], the target named is chymotrypsin (Homo sapiens, UniProt P17538+P40313+Q6GPI1+Q99895). Described as §2. In kind it is ADME, protein assay. To be noted: chymotrypsin (isolated enzyme, unknown origin). In short, it runs like this: as §3
Data set [10] concerns the target Ubiquitin carboxyl-terminal hydrolase 17-like protein 24 (Homo sapiens) (UniProt Q0WX57). In words: Inhibition of USP17 in HEK293T cell lysates at 25 uM using HA-tagged vinyl-sulfone as substrate preincubated for 19 to 60 mins followed by substrate addition and measured after 19 to 25 mins by Western blot analysis. In kind it is subcellular. To be noted: Lysate.

Data set [11] concerns the target Ubiquitin carboxyl-terminal hydrolase 7 (Homo sapiens) (UniProt Q93009). In words: Inhibition of USP7 in human MCF7 cells assessed as increase in p53 expression at 25 uM after 4 hrs by Western blot analysis. In kind it is cell-based. In short, it runs like this:
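MCF7 cells treated with compound for 4 h. Mdm2, p53 and p21 levels were determined by immunoblotting.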

In data set [12] the target is Ubiquitin carboxyl-terminal hydrolase 9X (Homo sapiens) (UniProt Q93008). The experiment in a line: Inhibition of USP9x in HEK293T cell lysates assessed as enzyme recovery at 250 uM using HA-tagged vinyl-sulfone as substrate preincubated for 40 mins followed by 10-fold dilution and subsequent substrate addition measured up to 2 hrs by Western blot analysis. The format is subcellular. To be noted: Lysate.
Sequence of Ubiquitin carboxyl-terminal hydrolase 9X (Homo sapiens) (Q93008 whole entry): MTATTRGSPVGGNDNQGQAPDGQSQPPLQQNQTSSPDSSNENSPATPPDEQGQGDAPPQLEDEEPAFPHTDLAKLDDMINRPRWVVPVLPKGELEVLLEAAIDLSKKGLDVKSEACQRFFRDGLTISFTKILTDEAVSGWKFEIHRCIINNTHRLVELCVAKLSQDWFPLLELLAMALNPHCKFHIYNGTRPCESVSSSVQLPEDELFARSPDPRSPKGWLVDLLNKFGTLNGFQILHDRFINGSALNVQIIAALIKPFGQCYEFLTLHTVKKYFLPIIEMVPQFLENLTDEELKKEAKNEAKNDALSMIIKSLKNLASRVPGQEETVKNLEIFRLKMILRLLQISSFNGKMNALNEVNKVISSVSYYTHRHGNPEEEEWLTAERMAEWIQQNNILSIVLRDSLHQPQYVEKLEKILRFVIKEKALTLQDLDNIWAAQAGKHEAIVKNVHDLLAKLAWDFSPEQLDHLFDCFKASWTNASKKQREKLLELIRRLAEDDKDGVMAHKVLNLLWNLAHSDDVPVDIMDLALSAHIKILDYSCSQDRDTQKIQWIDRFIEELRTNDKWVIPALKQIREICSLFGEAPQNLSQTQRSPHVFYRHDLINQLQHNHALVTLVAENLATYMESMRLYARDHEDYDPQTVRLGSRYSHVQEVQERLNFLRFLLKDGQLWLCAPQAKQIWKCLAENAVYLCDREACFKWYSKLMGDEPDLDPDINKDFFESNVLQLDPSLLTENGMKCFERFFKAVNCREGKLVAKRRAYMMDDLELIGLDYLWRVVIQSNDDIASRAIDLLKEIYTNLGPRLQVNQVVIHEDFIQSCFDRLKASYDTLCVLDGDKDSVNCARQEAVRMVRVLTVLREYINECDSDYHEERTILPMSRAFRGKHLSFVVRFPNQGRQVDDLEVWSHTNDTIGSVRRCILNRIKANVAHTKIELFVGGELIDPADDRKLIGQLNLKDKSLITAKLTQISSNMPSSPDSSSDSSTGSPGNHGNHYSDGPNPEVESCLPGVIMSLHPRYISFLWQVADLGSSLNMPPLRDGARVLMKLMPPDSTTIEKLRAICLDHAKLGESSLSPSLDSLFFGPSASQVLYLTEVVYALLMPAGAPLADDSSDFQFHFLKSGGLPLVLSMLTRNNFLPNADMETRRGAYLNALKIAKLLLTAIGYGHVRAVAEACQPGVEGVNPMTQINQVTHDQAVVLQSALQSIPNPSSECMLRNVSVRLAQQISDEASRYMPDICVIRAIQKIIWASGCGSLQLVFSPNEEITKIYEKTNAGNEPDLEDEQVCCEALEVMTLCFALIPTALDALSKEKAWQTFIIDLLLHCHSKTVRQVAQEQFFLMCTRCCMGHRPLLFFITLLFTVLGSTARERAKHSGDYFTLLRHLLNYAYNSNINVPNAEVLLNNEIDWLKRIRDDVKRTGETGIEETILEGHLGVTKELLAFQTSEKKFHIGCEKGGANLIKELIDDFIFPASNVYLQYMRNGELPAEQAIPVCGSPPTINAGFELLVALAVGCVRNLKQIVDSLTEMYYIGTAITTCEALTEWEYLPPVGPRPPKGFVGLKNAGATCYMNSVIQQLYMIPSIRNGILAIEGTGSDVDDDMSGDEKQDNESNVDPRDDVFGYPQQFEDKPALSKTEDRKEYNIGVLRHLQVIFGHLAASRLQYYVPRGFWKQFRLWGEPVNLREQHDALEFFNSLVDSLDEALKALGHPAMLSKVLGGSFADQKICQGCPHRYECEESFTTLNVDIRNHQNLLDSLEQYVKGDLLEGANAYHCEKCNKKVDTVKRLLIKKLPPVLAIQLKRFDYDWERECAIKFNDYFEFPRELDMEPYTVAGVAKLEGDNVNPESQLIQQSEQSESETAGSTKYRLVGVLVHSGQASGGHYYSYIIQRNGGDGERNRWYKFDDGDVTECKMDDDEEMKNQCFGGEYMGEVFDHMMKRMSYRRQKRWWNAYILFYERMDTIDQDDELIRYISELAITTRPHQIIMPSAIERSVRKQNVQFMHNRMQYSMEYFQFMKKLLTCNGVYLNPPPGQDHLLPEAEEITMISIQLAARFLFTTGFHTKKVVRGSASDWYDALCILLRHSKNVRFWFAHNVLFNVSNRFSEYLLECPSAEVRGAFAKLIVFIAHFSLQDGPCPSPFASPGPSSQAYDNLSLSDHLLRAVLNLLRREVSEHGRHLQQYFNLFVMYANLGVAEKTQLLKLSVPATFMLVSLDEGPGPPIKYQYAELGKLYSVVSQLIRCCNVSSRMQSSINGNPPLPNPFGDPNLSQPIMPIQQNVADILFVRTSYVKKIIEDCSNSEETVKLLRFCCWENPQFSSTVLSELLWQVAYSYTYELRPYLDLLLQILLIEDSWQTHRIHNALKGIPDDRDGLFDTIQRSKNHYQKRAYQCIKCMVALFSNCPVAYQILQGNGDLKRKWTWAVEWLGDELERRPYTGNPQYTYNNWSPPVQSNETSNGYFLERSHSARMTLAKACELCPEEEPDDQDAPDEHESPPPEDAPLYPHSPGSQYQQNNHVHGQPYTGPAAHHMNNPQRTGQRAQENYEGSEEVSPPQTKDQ

pEC50: −log10 of the molar value. The source made the active and inactive calls. The rule behind the calls is not given here.

Sequence of Ubiquitin carboxyl-terminal hydrolase 7 (Homo sapiens) (Q93009 whole entry, looked up, the tested form may be a part): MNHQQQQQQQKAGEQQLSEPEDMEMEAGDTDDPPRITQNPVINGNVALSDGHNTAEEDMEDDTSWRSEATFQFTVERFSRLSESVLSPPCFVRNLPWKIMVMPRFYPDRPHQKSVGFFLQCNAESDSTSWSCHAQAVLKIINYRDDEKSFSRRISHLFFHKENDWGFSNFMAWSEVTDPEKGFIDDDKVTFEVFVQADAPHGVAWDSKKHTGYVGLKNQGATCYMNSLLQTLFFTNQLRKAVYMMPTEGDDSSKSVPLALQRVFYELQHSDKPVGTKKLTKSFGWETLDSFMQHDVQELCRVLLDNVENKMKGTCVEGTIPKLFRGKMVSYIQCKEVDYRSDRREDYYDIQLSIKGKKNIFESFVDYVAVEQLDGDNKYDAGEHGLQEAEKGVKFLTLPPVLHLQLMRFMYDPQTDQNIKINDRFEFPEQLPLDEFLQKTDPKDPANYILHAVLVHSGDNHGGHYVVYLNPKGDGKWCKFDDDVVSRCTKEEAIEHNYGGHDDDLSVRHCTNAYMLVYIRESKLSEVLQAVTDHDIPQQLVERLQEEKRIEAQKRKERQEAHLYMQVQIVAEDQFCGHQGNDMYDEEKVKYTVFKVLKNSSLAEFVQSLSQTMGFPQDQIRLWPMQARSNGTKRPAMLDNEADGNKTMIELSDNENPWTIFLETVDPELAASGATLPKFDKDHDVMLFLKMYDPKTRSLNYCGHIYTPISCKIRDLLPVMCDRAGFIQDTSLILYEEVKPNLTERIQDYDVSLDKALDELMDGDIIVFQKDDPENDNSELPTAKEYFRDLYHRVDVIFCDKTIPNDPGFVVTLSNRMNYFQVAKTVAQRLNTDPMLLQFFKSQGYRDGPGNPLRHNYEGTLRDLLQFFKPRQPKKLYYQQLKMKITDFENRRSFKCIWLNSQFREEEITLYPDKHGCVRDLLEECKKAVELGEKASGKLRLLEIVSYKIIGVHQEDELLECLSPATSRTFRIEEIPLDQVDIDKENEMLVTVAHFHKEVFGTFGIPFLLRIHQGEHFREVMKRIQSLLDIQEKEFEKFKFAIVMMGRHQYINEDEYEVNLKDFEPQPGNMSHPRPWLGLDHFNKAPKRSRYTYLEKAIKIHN
Sequence of Ubiquitin carboxyl-terminal hydrolase 28 (Homo sapiens) (Q96RU2 whole entry): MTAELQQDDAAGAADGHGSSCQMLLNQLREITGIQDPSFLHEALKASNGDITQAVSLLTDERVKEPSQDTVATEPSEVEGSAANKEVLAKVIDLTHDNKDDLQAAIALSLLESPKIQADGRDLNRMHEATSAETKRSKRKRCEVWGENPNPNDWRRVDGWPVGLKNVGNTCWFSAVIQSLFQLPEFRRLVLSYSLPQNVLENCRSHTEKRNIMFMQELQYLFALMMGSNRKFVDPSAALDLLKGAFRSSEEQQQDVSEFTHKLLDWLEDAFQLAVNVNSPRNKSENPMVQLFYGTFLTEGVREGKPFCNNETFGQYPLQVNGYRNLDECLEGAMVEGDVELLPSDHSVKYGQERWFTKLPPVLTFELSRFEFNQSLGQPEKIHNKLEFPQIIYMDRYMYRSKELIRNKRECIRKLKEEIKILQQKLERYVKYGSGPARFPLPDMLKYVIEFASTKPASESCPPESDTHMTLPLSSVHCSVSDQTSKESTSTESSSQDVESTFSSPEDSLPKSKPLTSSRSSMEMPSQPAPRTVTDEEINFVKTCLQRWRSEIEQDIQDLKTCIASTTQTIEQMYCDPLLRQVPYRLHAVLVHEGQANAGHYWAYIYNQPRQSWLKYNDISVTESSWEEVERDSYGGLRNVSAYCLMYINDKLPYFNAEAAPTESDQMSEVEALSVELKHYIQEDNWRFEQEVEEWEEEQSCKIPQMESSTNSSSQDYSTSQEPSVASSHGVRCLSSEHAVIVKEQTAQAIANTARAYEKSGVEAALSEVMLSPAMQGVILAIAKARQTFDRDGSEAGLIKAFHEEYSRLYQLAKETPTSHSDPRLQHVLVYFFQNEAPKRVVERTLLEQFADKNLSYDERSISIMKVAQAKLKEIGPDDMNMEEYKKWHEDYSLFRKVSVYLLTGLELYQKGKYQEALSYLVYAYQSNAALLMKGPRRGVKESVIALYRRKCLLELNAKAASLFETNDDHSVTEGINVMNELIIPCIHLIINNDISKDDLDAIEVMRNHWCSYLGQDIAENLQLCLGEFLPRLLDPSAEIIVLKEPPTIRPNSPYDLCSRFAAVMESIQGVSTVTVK
Sequence of Ubiquitin carboxyl-terminal hydrolase isozyme L1 (Homo sapiens) (P09936 whole entry, looked up): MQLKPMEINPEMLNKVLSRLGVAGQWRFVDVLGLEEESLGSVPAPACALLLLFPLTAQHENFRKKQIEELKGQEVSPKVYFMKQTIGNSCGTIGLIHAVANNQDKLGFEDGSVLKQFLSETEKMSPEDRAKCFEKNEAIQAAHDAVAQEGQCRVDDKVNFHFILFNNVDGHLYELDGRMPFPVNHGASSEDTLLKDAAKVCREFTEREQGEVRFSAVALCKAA

For orientation: pEC50 means the negative decadic logarithm of the EC50, by convention in mol/L. For orientation: Km means the substrate concentration at which the rate is half of its maximum. Consider `NCc1ccc(OC(=O)Oc2ccc3ccccc3c2)cc1`, for which the inhibition result in data set [1], in [4], in data set [6] and in [12] was “inactive” in each case. The inhibition result in data set [2], in data set [3] and in data set [10] was “Active” in each case. Besides, in data set [5], the pEC50 was above 4.30. The K in data set [7] came to 9 M⁻¹ s⁻¹. Further, the outcome (in the data set with MCF7; in data set [11]) was Active. Moreover, on Chymotrypsin [8], the Kcat was 0.03 s⁻¹. In addition, the Km on chymotrypsin [9] worked out at 1 µM.
